# Screens deposited in PubChem BioAssay by Johns Hopkins Ion Channel Center.
# Rows were chosen to be rich in hits. Some 2.3% of all compounds tested hit in one or more screens of this group.
# TRPC6 inhibitor: mouse TRPC6 channel inhibition; Q61143; HEK293-TRPC6, membrane potential dye, ACh-evoked depolarization; hits give low values; B-score at 10 µM; 310,000 compounds, 1.1% hits;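 active = B-score under library mean minus 3 SD, initial fluorescence not abnormally high, positive integrated signal ratio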;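 note: B-score derived from integrated fluorescence ratio over the kinetic read; more negative B-score means stronger inhibition of depolarization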
# TRPC4 block: inhibitors of mouse TRPC4 channel; Q9QUQ5; HEK293 TRPC4beta/mu-opioid, DAMGO-evoked Fluo4 calcium flux; hits give low values; B-score at 10 µM; 300,000 compounds, 0.39% hits; AID 2247;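 active = B-score over 3 SD under the library average, no early fluorescence shift, positive overall ratio signal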
# Target sequence (Q9QUQ5 whole entry, looked up): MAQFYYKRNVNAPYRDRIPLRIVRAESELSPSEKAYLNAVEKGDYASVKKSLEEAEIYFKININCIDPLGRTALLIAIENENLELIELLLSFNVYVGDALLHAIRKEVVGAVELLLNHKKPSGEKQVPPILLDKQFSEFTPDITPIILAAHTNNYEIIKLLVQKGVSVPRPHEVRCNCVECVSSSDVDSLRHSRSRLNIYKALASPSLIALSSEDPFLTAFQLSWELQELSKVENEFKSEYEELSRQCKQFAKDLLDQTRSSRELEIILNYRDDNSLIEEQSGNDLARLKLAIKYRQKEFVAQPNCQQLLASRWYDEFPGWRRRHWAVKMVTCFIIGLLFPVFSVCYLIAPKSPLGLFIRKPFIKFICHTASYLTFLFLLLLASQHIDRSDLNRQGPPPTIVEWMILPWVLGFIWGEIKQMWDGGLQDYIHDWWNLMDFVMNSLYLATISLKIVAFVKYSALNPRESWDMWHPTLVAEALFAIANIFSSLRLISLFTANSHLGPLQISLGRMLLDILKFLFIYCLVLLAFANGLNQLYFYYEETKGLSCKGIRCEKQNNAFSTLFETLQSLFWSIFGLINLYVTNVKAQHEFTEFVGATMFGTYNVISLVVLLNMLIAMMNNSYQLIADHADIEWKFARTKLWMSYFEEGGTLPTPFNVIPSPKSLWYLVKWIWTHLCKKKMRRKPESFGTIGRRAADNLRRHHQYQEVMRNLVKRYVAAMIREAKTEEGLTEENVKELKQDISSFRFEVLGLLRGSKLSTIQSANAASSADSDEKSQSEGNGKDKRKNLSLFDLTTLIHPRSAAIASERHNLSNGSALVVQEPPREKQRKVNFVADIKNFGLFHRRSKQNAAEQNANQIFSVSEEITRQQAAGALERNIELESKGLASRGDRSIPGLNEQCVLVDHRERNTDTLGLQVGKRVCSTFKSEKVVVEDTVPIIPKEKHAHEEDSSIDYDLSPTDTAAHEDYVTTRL
#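 Assay system – HEK293 line stably carrying TRPC4beta and mu-opioid receptor · Doses – single dose · Detection – Fluo4 calcium-dye fluorescence, kinetic read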
# TRPC4 act: activators of mouse TRPC4 channel. B-score at 10 µM. Q9QUQ5. 310,000 compounds, 0.49% hits. AID 2237. HEK293 TRPC4beta/mu-opioid, Fluo4 calcium fluorescence; hits give high values;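 active = B-score above 5 SD of library B-scores, and initial fluorescence ratio not above library mean plus 5 SD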;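 note: positive B-score marks a calcium rise read as TRPC4 activation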
#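 Assay system – TRPC4beta and mu-opioid receptor HEK293 stable cells · Measured by – Fluo4 fluorescence, kinetic · Schedule – dye loading 45 min room temperature, 110 s kinetic read · Read-out – B-scored integrated calcium fluorescence ratio · Controls – buffer and maximal DAMGO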
# TRPC4 PAM: allosterically enhances the mouse TRPC4 cation channel; HEK293 TRPC4beta/mu-opioid, DAMGO EC20, Fluo-4 Ca2+ flux; hits give high values; B-score at 10 µM; 310,000 compounds, 0.42% hits; AID 2227;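 active = B-score of calcium response area above 5 SD of library B-scores, with initial fluorescence ratio within 5 SD of library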
# TRPC6 activator: activates the mouse TRPC6 cation channel; Q61143; HEK293-TRPC6 membrane potential dye fluorescence; hits give high values; B-score at 10 µM; 310,000 compounds, 0.13% hits;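 active = B-score of the integrated fluorescence ratio above library mean plus 3 SD, and starting fluorescence ratio within library mean plus 5 SD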;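 note: higher score means more depolarization so channel activation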
# Numbers stand for hits; 0 = inactive.
SMILES,TRPC6 inhibitor,TRPC4 block,TRPC4 act,TRPC4 PAM,TRPC6 activator
Cn1c(N2CCN(C(=O)Nc3ccc(F)cc3)CC2)nc2ccccc21,0,0,88,0,0
CN1CCN(S(=O)(=O)c2ccc(-c3ccc(Cl)cc3)cc2)CC1,0,0,0,0,0
COc1ccc(N(C)S(=O)(=O)c2cccc(C(=O)N3CCN(S(=O)(=O)c4ccc(C)cc4)CC3)c2)cc1,-8.27,0,0,0,12
COCCNc1c([N+](=O)[O-])c(=O)n(-c2ccccc2)c2ccccc12,0,0,0,0,0
COc1ccccc1N1CCN(c2ncc(C(=O)N3CCN(c4cccc(Cl)c4)CC3)c3ccccc23)CC1,0,0,0,21,0
Nc1cc(N)nc(CS)n1,0,0,0,0,0
Cc1ccc(C)c(N(C(=O)c2snc(C(N)=O)c2N)C(C(=O)NCC2CCCO2)c2ccc(C)o2)c1 (stereo unspecified),0,-7,0,0,0
Cc1ccc(Oc2ccccc2NC(=O)CSCC(=O)Nc2cc(C)on2)cc1,0,-6,0,0,0
CCOC(=O)c1c(-c2ccc(C)cc2)csc1NC(=O)C1CC=CCC1C(=O)O (stereo unspecified),0,0,0,0,0
CCn1c(NCc2ccccn2)nc2ccccc21,0,0,71,0,0
CC(=O)/C=C1/C(=O)Nc2ccccc21,0,-5,0,0,0
O=C(c1cc2cc(Br)cc(Br)c2oc1=O)N1CCCC1,0,0,0,17,0
O/N=C/Cc1[nH]c2ccccc2c1-c1ccccc1,0,-5,0,0,0
Cc1ccc2c(C)c(C(=O)N3CCC(O)(c4ccccc4)CC3)oc2c1C,0,0,0,13,0
COCCNc1nc(-c2ccccc2)nc2ccccc12,0,-5,0,0,0
CCNC(=S)N1CCC(C(O)(c2ccccc2)c2ccccc2)CC1,0,-6,100,0,0
CN(C)S(=O)(=O)c1ccc(N2CCCC2)c(C(=O)NC(c2ccccc2)c2ccccc2)c1,0,0,0,0,0
C/C(=N\O)C(=O)OC1CC(C)CCC1C(C)C (stereo unspecified),0,0,0,13,0
CC(=O)c1ccc(OCC(O)CN2CCN(S(=O)(=O)c3c(C)cc(C)cc3C)CC2)cc1 (stereo unspecified),0,0,0,22,0
COc1ccc2c(c1)c1ncn(CCN3CCCC3)c(=O)c1n2C,0,0,0,15,0
Cc1cccc(OCC(=O)Nc2ccccc2N2CCN(C)CC2)c1,0,0,0,0,0
CC(C)NC(=S)N1CCN(C/C=C/c2ccccc2)CC1,0,-6,0,0,0
Cc1cc(C(=O)CN2C(=O)C(=O)N(CC(C)C)C2=O)c(C)n1-c1ccccc1F,0,0,0,15,0
Cc1onc(-c2ccccc2Cl)c1C(=O)N1CCN(C/C=C/c2ccccc2)CC1,0,0,101,0,0
NCCc1nnc(SCc2ccccc2)o1,0,0,0,16,0
SMILES,TRPC6 inhibitor,TRPC4 block,TRPC4 act,TRPC4 PAM,TRPC6 activator
O=C(CCl)NC(=O)NC12CC3CC(CC(C3)C1)C2,0,-6,0,0,0
COc1ccccc1N1CCN(C2CCCN(C(=O)c3ccsc3)C2)CC1 (stereo unspecified),0,0,0,0,0
COCCn1c(SCC(=O)Nc2ccccc2OC)nc2c([nH]c3ccccc32)c1=O,0,-7,0,0,0
CCN(CC)S(=O)(=O)c1ccc(C2=NOC3(C2)N(C)c2ccccc2C3(C)C)cc1 (stereo unspecified),0,0,0,0,0
CCNC(=O)/C(C#N)=C/c1c(N2CCN(c3ccc(OC)cc3)CC2)nc2c(C)cccn2c1=O,0,0,0,0,0
Cc1cc(Cl)c(OCCCCNC(C)(C)C)c(Br)c1,0,0,0,0,12.4
COc1ccc(/C=C2\SC(=O)N(CC(=O)Nc3ccc(F)cc3)C2=O)cc1O,0,0,0,11,0
COc1ccc2nc(C)cc(Nc3ccc(C(=O)O)cc3)c2c1,0,0,0,0,0
CN(C)c1ccc(-c2sc(Nc3ccccc3)n[n+]2-c2ccc(F)cc2)cc1,0,0,222,0,0
CCOP(=O)(c1ccccc1)c1nc(-c2ccccc2Cl)oc1N1CCCCC1 (stereo unspecified),0,0,0,17,0
c1cnc(Sc2ccc3nnnn3n2)nc1,0,0,0,0,0
Cc1ccc(NS(=O)(=O)c2ccc(C(=O)N3CCC3)cc2)cc1,0,0,0,0,0
O=[N+]([O-])c1cc(-c2ccc(/C=N/n3cnnc3)o2)ccc1Cl,-13.1,0,0,0,0
N/C(=N\OC(=O)COc1ccc2ccccc2c1Br)c1ccncc1,-5.02,0,0,0,0
COc1ccc(-c2c(NC(=O)c3ccco3)n(-c3ccccc3)nc(C)c2=O)cc1,0,0,0,0,0
CCn1c(SCC(=O)Nc2cccc(C)c2)nc2nc3c(cc2c1=O)COC(C)(C)C3,0,0,0,0,0
Nc1cc(C(F)(F)F)ccc1NCCc1ccccn1,0,0,0,0,0
CCCCNCCCOc1ccc(C)cc1Br,0,0,0,0,0
O=C(NC1CCN(S(=O)(=O)c2ccc(F)cc2)CC1)c1cccc(F)c1,0,0,0,0,0
CC(NC(=O)CCc1nnc(CCCc2ccccc2)o1)c1ccccc1 (stereo unspecified),0,0,0,0,0
CCCCC(=O)Nc1nnc(SCC(=O)NCC2CCCO2)s1 (stereo unspecified),0,0,0,0,0
COc1cccc(-n2cc(C(=O)NC(C)C)c3ccccc3c2=O)c1,0,0,0,0,0
CC(C)c1cc(C(F)(F)F)n2nc(C(=O)Nc3ccc(-n4cnnn4)cc3)cc2n1,0,0,0,0,0
CC1CC(C)CN(CCC(=O)Nc2cccc(Cl)c2)C1 (stereo unspecified),0,0,60,0,0
COc1ccc(CCNC(=O)Cn2c(=O)n(Cc3ccco3)c(=O)c3ccc(Cl)cc32)cc1OC,0,0,0,0,0
CC(=O)N1CCN(c2ccc(NCc3ccccc3)cc2)CC1,0,0,0,0,0
O=C(c1ccco1)N1CCCC(N2CCN(c3cccc(C(F)(F)F)c3)CC2)C1 (stereo unspecified),0,0,0,0,0
CCOCc1cn(CC(=O)c2ccc(Cl)cc2)c(C)nc1=N,0,-8,0,0,0
CSc1nnc2c3cc(F)ccc3n(C)c2n1,0,0,0,0,0
